Results as given in PubChem BioAssay AID624204 (Sanford-Burnham Center for Chemical Genomics, 2012).
The whole screen tested about 360,000 compounds, of which about 770 (0.21%) were called active.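 The calls were made as follows: active = inhibition at least 30% at 10 µM, raw YFP signal under a set limit, fluorescence ratio 0.5 to 1.5; inactive = the rest.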 Shown is part of a subset that was picked to be rich in actives.

The compounds below were run against Sentrin-specific protease 1 (Homo sapiens) (UniProt Q9P0U3) (assay: human SENP1 catalytic domain inhibitors, primary screen, biochemical, FRET, uHTS (AID 624204;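 also: 0% = enzyme with DMSO and 100% = no enzyme wells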)). Details: recombinant SENP1 catalytic domain, CyPet-SUMO1-YPet FRET cleavage; at 10 µM; active compounds read high.
Sequence of Sentrin-specific protease 1 (Homo sapiens) (Q9P0U3 419-644 limits assumed): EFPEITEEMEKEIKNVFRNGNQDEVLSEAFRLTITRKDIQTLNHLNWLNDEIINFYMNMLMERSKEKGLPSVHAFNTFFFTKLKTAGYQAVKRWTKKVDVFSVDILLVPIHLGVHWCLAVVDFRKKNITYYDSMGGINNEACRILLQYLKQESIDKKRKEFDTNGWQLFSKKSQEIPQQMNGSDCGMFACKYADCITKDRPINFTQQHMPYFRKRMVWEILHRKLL
Procedure, shortened: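 material = recombinant human SENP1 catalytic domain, His6-tagged | quantity = 20 pM enzyme | reagent = 25 nM SUMO1 FRET substrate | compound dosing = 10 µM single point, 0.5% DMSO | timing = 50 min enzyme reaction, room temperature, light-protected | detection = FRET, CFP and YFP emission | control set = no-enzyme low, enzyme-DMSO high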

Row | SMILES | inhibition
1 | Cc1cc2c(cc1C)NC1(C[C@H]3CCC(=O)N4CC[C@@H](C1)[C@@H]34)C(=NC(C)(C)CC(C)(C)C)N2 (some centres undefined) | 2.4% (inactive)
2 | COc1ncnc2c1N=C1CC(C)(C)CC(N)=C1S2 | 33.8% (active)
3 | O=[N+]([O-])c1cc(S(=O)(=O)Nc2cccc(Cl)c2)ccc1N=Nc1c(O)[nH]c2ccccc12 | 7.59% (inactive)
4 | CC(C)NC(=O)C1(C)CCCCCN1C(=O)c1ccc(-c2ccccc2)cc1 (centres undefined) | 0.518% (inactive)
5 | Cc1ccc(Nc2nc(Cl)c(C=O)s2)cc1 | -32.5% (inactive)
6 | C=CC[C@@H](Cc1ccc(F)cc1)C(=O)OC[C@H]1CCCN1C(=O)[C@H](CC=C)CC(=O)N(CCO)Cc1ccccc1 | 0.419% (inactive)
7 | FC(F)(F)c1ccc(-n2cn[nH]c2=S)cc1 | -0.325% (inactive)
8 | Cc1ccc(SC(=O)COc2ccc(C)c(C)c2)cc1 | 4.05% (inactive)
9 | CCC1([N+](=O)[O-])COC(c2ccc(C(C)C)cc2)OC1 (centres undefined) | 2.7% (inactive)
10 | O=[N+]([O-])/C(N=Nc1ccccc1)=N\Nc1ccccc1 | 0.203% (inactive)
11 | O=C(CN1CCOCC1)Nc1c(-c2ccccc2)c2cc(Br)ccc2[nH]c1=O | -0.407% (inactive)
12 | CCCCCn1nnnc1-c1nc2cc3ccccc3cc2[nH]c1=O | 70.6% (active)
13 | CCN1C(=O)/C(=C2\SC(N3CCCCC3)=NC2=O)c2ccccc21 | 1.36% (inactive)
14 | O=C(NC(=S)Nc1cccc2c(O)cccc12)c1cccc(Br)c1 | -10.5% (inactive)
15 | CCOc1cc(/C=C2\SC(N3CCCC(C)C3)=NC2=O)ccc1O (centres undefined) | 58.5% (active)
16 | CCc1ccc2ncc(C(=O)c3ccccc3)c(N3CCOCC3)c2c1 | -0.316% (inactive)
17 | Nn1c(SCc2ccccc2)nnc1C1CCCCC1 | 3.72% (inactive)
18 | NC1=NN(c2cccc(C(=O)O)c2)C(=O)C1 | 4.58% (inactive)
19 | N/C(=N\OC(=O)N1c2ccccc2Sc2ccccc21)c1ccc(Br)cc1 | 45.8% (active)
20 | CCc1ccc(C(=O)NN=C2CCCCCC2)s1 | 1.74% (inactive)
21 | CN(C)c1ccc(Nc2c3c4c(cccc4n(C)c2=O)C(=O)c2ccccc2-3)cc1 | 60.4% (active)
22 | CCCCCn1nnnc1C1c2ccccc2C(=O)N1Cc1ccco1 (centres undefined) | 2.03% (inactive)
23 | N#Cc1ccc(C(C(=O)NCc2ccccc2)n2c(=O)c(-c3ccco3)nc3ccccc32)cc1 (centres undefined) | -62.9% (inactive)

Row | SMILES | inhibition
24 | COCC(C)NC(=O)c1ccc(-n2nc(C(F)(F)F)cc2-c2cccs2)cc1 (centres undefined) | -1.75% (inactive)
25 | O=C(CCNS(=O)(=O)c1cccs1)N1CCN(c2ccc(F)cc2)CC1 | 7.35% (inactive)
26 | Cc1c(C(=O)NCCN2C(=O)S/C(=C\c3cccs3)C2=O)cccc1[N+](=O)[O-] | 5.33% (inactive)
27 | COc1cc(/C=C2\CCCc3c2nc2ccccc2c3C(=O)O)cc(Cl)c1O | 54.9% (active)
28 | COc1ccc(NC(=O)CN(C)C(=O)Cc2coc3cc(C)c(C)cc23)cc1 | -6.79% (inactive)
29 | COc1ccc(-c2c(C#N)cnc(C)c2C)c(O)c1OC | 0.472% (inactive)
30 | CCOC(=O)/C(=N\Nc1cc(Cl)ccc1Cl)N1CCN(C)CC1 | 0.895% (inactive)
31 | O=C(Nc1ccc2c(c1)OCCO2)C1c2ccccc2OCC(=O)N1Cc1ccccn1 (centres undefined) | -6.74% (inactive)
32 | CC(=O)N(CC(O)CO)c1c(I)c(C(=O)NCC(O)CO)c(I)c(C(=O)NCC(O)CO)c1I (centres undefined) | -0.483% (inactive)
33 | Cc1cccc(C)c1Nc1c(-c2ccccc2O)nc2ncccn12 | 32.1% (active)
34 | O=C(NC(=O)c1ccccc1)Nc1ccccc1O | 31.8% (active)
35 | CO[C@H]1[C@@H]2C=CO[C@@H](O[C@H]3O[C@@H](CO)[C@H](O)[C@@H](O)[C@@H]3O)[C@@H]2[C@@]2(CO)O[C@@H]12 | -2% (inactive)
36 | Cc1cc(C)cc(C(=O)OCC(=O)NCCNC(=O)COC(=O)c2cc(C)cc(C)c2)c1 | 0.612% (inactive)
37 | O=C(CNC(=O)N1CC(=O)Nc2ccccc21)Nc1ccc(Br)cc1F | -5.9% (inactive)
38 | Cc1cccc(-c2nnc(SCC(=O)O)n2Cc2ccccc2)c1 | 0.0319% (inactive)
39 | Cc1oc2c(F)c(F)c(F)c(F)c2c1S(=O)(=O)Nc1cccc(C(F)(F)F)c1 | 0.0743% (inactive)
40 | CC(=O)c1cccc(-c2cnc3c(NC=O)cc(-c4ccc(N(C)C)cc4)cn23)c1 | 50% (active)
41 | O=C1/C(=C/c2coc3ccc(O)cc3c2=O)SC(=S)N1c1ccccc1 | 46.8% (active)
42 | COc1ccc(S(=O)(=O)N2CCOC2CNC(=O)C(=O)NCc2ccc(F)cc2)cc1 (centres undefined) | 0.939% (inactive)
43 | CCC(=O)Nc1ccc(-c2ccc(N3CCCCC3)nn2)cc1 | -4.2% (inactive)
44 | COc1ccc(N2C(=O)CC(N3CCC(C(N)=O)CC3)C2=O)cc1 (centres undefined) | -0.137% (inactive)
45 | Cc1ccc(Nc2nc(N)nc(CSc3nnc(C)s3)n2)cc1 | 3.47% (inactive)
46 | COc1ccc(C=C2CCC3C(CCCC34OCCO4)C2=O)cc1 (centres undefined) | 0.924% (inactive)

Row | SMILES | inhibition
47 | Cn1nnnc1SCC(=O)Nc1ccccc1C(=O)NC1CC1 | -4.1% (inactive)
48 | CC(=O)NCC(=O)N1CCC(n2nccc2NC(=O)CCCc2ccccc2)CC1 | 0.687% (inactive)
49 | O=C(CSc1nnc(-c2ccncc2)n1-c1ccc(Cl)cc1)Nc1ccc(C(=O)O)cc1 | 0.469% (inactive)
50 | O=C(c1ccc(-n2cnnn2)cc1)N1CCN(C(c2ccccc2)c2ccccc2)CC1 | 0.954% (inactive)
51 | Cn1c(-c2sc3cc(C(F)(F)F)cnc3c2-c2ccccc2)n[nH]c1=S | 31.9% (active)
52 | Brc1cc(/C=N/n2cnnc2)oc1Br | 2.85% (inactive)
53 | O=C1C=C(c2cccc(Cl)c2)C[C@@H](c2ccc(F)cc2)C1 | 1.33% (inactive)
54 | CS(=O)(=O)Nc1ccccc1N=C(c1ccccc1)c1ccccc1 | 1.89% (inactive)
55 | COc1ccc(S(=O)(=O)N2CCC(C(=O)NCCC(=O)NCCc3cccc(F)c3)CC2)cc1 | 1.66% (inactive)
56 | Cc1nc2nc(C)c(CCC(=O)N3CCN(c4ccccc4)CC3)c(C)n2n1 | 0.72% (inactive)
57 | Cc1cccc(NC(=O)c2ccc3c(=O)n(CC4CCCO4)c(=S)[nH]c3c2)c1 (centres undefined) | -0.024% (inactive)
58 | CCC1CCCCN1CCNC(=O)c1[nH]c(C)c(C(C)=O)c1C (centres undefined) | -5.33% (inactive)
59 | Cc1ccccc1CN1C(=O)CSCC1(C)C(=O)Nc1c(C)cccc1C (centres undefined) | -2.15% (inactive)
60 | Cc1nn2c(c1-c1ccccc1)N=C(c1ccco1)CC2c1ccccc1 (centres undefined) | 38.7% (active)
61 | Nn1c(SCC(=O)Nc2nccs2)nncc1=O | 2.89% (inactive)
62 | CCCCn1c(-c2cccc(C)c2)nc2cc3[nH]c(=O)c(C(C)C)nc3cc21 | -46.9% (inactive)
63 | O=C(COC(=O)Cn1cnc2ccccc2c1=O)NCC12CC3CC(CC(C3)C1)C2 | -2.59% (inactive)
64 | O=S(=O)(c1ccc(F)cc1)N1CCN(C(=S)NC2CCCC2)CC1 | 2.06% (inactive)
65 | Cc1ccc(NC(=O)[C@H](Cc2ccccc2)NC(=O)CC[C@H]2O[C@@H](n3ccc(=O)[nH]c3=O)[C@H](O)[C@@H]2O)cc1C | 1.31% (inactive)
66 | C=CC1=C(C(=O)O)N2C(=O)[C@@H](NC(=O)/C(=N/OCC(=O)O)c3csc(N)n3)[C@H]2SC1 | 56% (active)
67 | CC(C)n1cnc2c(NCc3ccccc3)cc(OCC3CCN(C)CC3)cc21 | -28.3% (inactive)
68 | CN1CCN(/N=C/c2ccc(C#N)cc2)CC1 | 1.45% (inactive)
69 | Fc1cccc(Cc2c(-c3cccc(Cl)c3)nc3ccc(Br)cn23)c1 | 45.8% (active)

Row | SMILES | inhibition
70 | CCOC(=O)CCC(=O)OCC(=O)NC(C)C1CC2CCC1C2 (centres undefined) | 2.09% (inactive)
71 | COc1ccccc1-c1nnc(NC(=O)c2cccc(N3C(=O)CCC3=O)c2)o1 | 1.37% (inactive)
72 | COc1ccc(CCNS(=O)(=O)c2cc3c(cc2C)NC(=O)CO3)cc1OC | 2.06% (inactive)
73 | CCCCN(C(=O)CSCC(=O)Nc1ccc(OC)cc1)c1c(N)n(CCC)c(=O)[nH]c1=O | -2.42% (inactive)
74 | CCOC(=O)N1CCN(CC(=O)c2ccc3c(c2)CCN3)CC1 | -2.56% (inactive)
75 | CCc1ccc(OC(C)C(=O)Nc2ccc(S(=O)(=O)Nc3cc(C)on3)cc2)cc1 (centres undefined) | 2.02% (inactive)
76 | CC(/C=C/C1(O)C(C)CC(=O)CC1(C)C)OC1OC(CO)C(O)C(O)C1O (centres undefined) | -6.63% (inactive)
77 | CC(C)Cn1cnc2c1c(=O)n(CC(O)c1ccccc1)c(=O)n2CC(C)C (centres undefined) | 1.26% (inactive)
78 | COc1ccc(CC(=O)N[C@@H]2c3cc(OC)c(OC)cc3C[C@H]2OCc2ccccc2)cc1 | 2.95% (inactive)
79 | CCN(CC(=O)Nc1cc(Cl)ccc1C)C(=O)CSCc1ccc(C)cc1 | 1.09% (inactive)
80 | O=C(COC(=O)Cn1cnc2ccccc21)Nc1cccc2c1C(=O)c1ccccc1C2=O | 49.1% (active)
81 | N/C(=N\OC(=O)CCc1ccccc1)c1ccc(Cl)cc1 | 4.15% (inactive)
82 | O=S1(=O)CCN(C2CCCCCCCCCCC2)CC1 | 1.39% (inactive)
83 | Cc1ccccc1Nc1c(-c2ccccc2)nc2ncccn12 | 14.2% (inactive)
84 | COc1ccc(Cl)cc1C=CC=NNC(=O)c1ccncc1 | 2.79% (inactive)
85 | Cc1cc(=O)cc(C)n1-c1ccc(Cl)c(Cl)c1 | 2.24% (inactive)
86 | CC1(C)CN(c2ccc(-c3ccnc4ncnn34)cc2)C1=O | -1.93% (inactive)
87 | COc1cccc(/C=N/NC(=O)c2[nH]nc3c2CCc2ccccc2-3)c1O | 48.9% (active)
88 | Cc1cccc(NC(=O)N(Cc2cc3cc(C)cc(C)c3[nH]c2=O)CC2COCCO2)c1 (centres undefined) | 1.21% (inactive)
89 | COc1ccc(S(=O)(=O)N(C)C[C@H]2OCc3cnnn3CCCC(=O)N([C@H](C)CO)C[C@H]2C)cc1 | 0.96% (inactive)
